The text below walks through data of ChEMBL document CHEMBL1159095, “Synthesis and optimization of thiadiazole derivatives as a novel class of substrate competitive c-Jun N-terminal kinase inhibitors” (Bioorg Med Chem, 2010).

The source made the active and inactive calls. No cut-off for these calls is given here. Where only a bound is given, the exact number is not on record here.

The target in data set [1] is T1, Mitogen-activated protein kinase 9 (Homo sapiens, UniProt P45984). Nature of the data set: Displacement of biotin-labeled pep-JIP1from JNK2 by DELFIA assay. Summed up:
(§1)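 Added Eu-labelled anti-GST antibody (300 ng/ml; 1.9 nM), compound in DMSO and GST-JNK2 at 10 nM final. Incubated 1 hr at 0 °C, washed 5 times, enhancement solution added, fluorescence read after 10 min (ex 340, em 615 nm). Controls were unlabelled peptide and no-compound blanks.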
Target sequence in this assay (P45984 whole entry): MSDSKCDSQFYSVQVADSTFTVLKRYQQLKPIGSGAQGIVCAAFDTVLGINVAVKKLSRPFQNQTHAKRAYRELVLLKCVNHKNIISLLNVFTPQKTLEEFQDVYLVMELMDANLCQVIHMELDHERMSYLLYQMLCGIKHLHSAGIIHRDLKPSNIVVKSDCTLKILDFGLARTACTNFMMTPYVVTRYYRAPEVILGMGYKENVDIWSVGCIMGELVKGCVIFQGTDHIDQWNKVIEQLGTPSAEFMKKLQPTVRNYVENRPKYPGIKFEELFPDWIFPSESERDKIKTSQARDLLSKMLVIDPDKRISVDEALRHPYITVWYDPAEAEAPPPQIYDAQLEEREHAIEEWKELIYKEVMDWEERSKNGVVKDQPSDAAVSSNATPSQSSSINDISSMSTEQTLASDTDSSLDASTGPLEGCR

Data set [2] can be described thus: Metabolic stability in rat plasma assessed as compound remaining after 60 mins by LC/MS-MS. Particulars: read-out: Stability. It counts as ADME, cell-free. Summed up: (§2)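 Compound at 1 μM (2.5% final DMSO) incubated in fresh rat plasma at 37 °C. Reactions stopped at 0, 30 and 60 min with two volumes of methanol containing internal standard, then precipitated, centrifuged and analysed by LC-MS. Percent parent remaining relative to 0 min calculated from peak-area ratios to internal standard. Run in duplicate with a plasma-labile positive control.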

Data set [3] can be described thus: Permeability assessed as drug flux at pH 7.4 by PAMPA assay. It counts as ADME. Summed up: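 PAMPA: filter impregnated with 1-20% phospholipid in organic solvent over an acceptor plate of aqueous buffer at pH 7.4. Donor added from a 20 μM stock (DMSO <2%). An equilibrium plate was prepared in parallel, and percent flux was calculated from acceptor versus equilibrium concentrations. Reference compounds included.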
(In general: In PAMPA a lipid-coated filter parts donor from acceptor wells.)

Data set [4] has as its target Mitogen-activated protein kinase 9 (Homo sapiens, UniProt P45984, C163S). The experiment in a line: Inhibition of JNK2 C163S mutant by isothermal calorimetry. The essentials: (§3)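 Isothermal titration calorimetry at 25 °C. C163S or wild-type JNK2 at 50 μM in 20 mM sodium phosphate pH 7.4 with 5% DMSO and 0.01% Triton X-100. Titrant at 750 μM in the same buffer.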
Data set [5] has as its target T1, Mitogen-activated protein kinase 9. The experiment in a line: Inhibition of wild-type JNK2 by isothermal calorimetry. The essentials:
as §3
Target sequence in this assay (P45984 whole entry): as above

In data set [6] the target is T2, Mitogen-activated protein kinase 8 (Homo sapiens, UniProt P45983). The experiment in a line: Inhibition of JNK1 up to 25 uM by TR-FRET assay. The essentials:
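LanthaScreen TR-FRET kinase assay. JNK1 at 35 ng/mL, ATF2 substrate at 400 nM and ATP at 0.2 μM in 50 mM HEPES pH 7.5, 10 mM MgCl2, 1 mM EGTA, 0.01% Brij-35, with compound. Reaction ran 1 hr at room temperature, then terbium-labelled antibody plus EDTA were added. After a further hour, the 520/495 nm emission ratio was read.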
(In general: TR-FRET usually uses a lanthanide donor and a delayed reading to cut background.)

Data set [7] deals with T1, Mitogen-activated protein kinase 9. Nature of the data set: Displacement of biotin-labeled pep-JIP1from JNK2 at 50 uM by DELFIA assay. The essentials: as §1
Target sequence in this assay (P45984 whole entry, looked up): as the sequence (P45984 whole entry) above
Data set [8] addresses T2, Mitogen-activated protein kinase 8. Nature of the data set: Inhibition of JNK1 by TR-FRET assay. The essentials: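 LanthaScreen TR-FRET kinase assay. JNK1 at 35 ng/mL, ATF2 substrate at 400 nM and ATP at 0.2 μM in 50 mM HEPES pH 7.5, 10 mM MgCl2, 1 mM EGTA, 0.01% Brij-35, with compound. Reaction ran 1 hr at room temperature, then terbium-labelled antibody plus EDTA were added.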

Data set [9] has as its target Mitogen-activated protein kinase 14 (Homo sapiens, UniProt Q16539). Nature of the data set: Inhibition of p38alpha MAPK.
Data set [10] deals with RAC-alpha serine/threonine-protein kinase (Homo sapiens, UniProt P31749). The experiment in a line: Inhibition of AKT.
The target in data set [11] is Furin (Homo sapiens, UniProt P09958). Nature of the data set: Inhibition of FURIN.
Data set [12] addresses T3, Lethal factor (Bacillus anthracis, UniProt P15917).
T3 sequence (P15917 whole entry): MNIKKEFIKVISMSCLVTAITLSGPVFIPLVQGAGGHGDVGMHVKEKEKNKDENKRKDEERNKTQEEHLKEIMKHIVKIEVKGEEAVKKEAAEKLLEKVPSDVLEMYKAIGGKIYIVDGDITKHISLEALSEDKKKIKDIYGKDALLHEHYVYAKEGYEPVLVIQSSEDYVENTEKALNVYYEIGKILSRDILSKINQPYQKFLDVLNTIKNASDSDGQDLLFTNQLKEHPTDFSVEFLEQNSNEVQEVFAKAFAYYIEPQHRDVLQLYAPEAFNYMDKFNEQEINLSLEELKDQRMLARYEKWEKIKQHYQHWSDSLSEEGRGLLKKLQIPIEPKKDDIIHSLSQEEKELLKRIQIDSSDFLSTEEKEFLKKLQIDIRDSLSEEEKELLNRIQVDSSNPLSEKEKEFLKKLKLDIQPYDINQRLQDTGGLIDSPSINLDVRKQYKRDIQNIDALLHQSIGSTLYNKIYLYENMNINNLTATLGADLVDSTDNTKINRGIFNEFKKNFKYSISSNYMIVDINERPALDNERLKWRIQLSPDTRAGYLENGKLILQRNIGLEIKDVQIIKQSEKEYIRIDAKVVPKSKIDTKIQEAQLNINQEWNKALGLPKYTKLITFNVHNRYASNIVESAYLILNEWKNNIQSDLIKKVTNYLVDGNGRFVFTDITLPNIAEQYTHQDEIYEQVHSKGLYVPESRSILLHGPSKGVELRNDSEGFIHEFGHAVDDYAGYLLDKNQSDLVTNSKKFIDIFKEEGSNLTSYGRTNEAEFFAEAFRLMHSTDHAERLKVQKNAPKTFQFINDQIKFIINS
Nature of the data set: Inhibition of Bacillus anthracis anthrax lethal factor.

The nature of data set [13]: Metabolic stability in rat plasma assessed as compound remaining after 30 mins by LC/MS-MS. It counts as ADME, cell-free. Particulars: read-out: Stability. Summed up: as §2
Data set [14] in a line: Inhibition of JNK-mediated TNF-alpha-stimulated c-Jun phosphorylation by cell-based TR-FRET assay. Summed up:
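HeLa cells stably expressing GFP-c-Jun(1-79) plated at 10000/well in Opti-MEM with 1% charcoal/dextran-treated FBS, no phenol red, and left overnight. Pretreated 60 min with compound, then stimulated 30 min with TNF-alpha at 2 ng/ml. Lysed in buffer containing 2 nM terbium anti-phospho-c-Jun (Ser73) antibody and equilibrated 1 h at room temperature. TR-FRET ratio Em520/Em490 read with excitation at 340 nm.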

Sequence of Mitogen-activated protein kinase 14 (Q16539 whole entry): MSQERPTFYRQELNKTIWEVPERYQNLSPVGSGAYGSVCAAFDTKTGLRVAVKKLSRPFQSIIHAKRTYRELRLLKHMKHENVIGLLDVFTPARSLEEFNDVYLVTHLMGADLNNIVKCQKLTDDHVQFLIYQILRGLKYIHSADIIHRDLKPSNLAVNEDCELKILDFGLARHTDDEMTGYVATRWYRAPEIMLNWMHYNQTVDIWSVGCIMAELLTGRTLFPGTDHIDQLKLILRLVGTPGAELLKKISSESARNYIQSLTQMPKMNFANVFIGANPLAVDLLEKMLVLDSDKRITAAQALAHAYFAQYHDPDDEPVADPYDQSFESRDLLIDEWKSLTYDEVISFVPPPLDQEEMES
Sequence of RAC-alpha serine/threonine-protein kinase (P31749 whole entry): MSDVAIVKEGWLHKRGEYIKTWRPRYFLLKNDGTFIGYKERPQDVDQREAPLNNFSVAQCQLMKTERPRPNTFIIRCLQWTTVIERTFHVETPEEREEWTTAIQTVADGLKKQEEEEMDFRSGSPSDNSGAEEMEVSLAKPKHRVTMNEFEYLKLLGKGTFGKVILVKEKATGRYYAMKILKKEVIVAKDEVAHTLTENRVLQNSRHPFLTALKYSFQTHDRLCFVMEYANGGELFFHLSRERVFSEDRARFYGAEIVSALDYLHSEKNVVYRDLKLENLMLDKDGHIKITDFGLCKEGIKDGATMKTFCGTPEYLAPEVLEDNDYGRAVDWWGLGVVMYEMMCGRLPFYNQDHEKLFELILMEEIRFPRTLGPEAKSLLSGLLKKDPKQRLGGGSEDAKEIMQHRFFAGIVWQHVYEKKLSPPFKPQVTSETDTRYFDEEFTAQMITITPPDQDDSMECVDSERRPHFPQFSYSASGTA
T2 sequence (P45983 whole entry): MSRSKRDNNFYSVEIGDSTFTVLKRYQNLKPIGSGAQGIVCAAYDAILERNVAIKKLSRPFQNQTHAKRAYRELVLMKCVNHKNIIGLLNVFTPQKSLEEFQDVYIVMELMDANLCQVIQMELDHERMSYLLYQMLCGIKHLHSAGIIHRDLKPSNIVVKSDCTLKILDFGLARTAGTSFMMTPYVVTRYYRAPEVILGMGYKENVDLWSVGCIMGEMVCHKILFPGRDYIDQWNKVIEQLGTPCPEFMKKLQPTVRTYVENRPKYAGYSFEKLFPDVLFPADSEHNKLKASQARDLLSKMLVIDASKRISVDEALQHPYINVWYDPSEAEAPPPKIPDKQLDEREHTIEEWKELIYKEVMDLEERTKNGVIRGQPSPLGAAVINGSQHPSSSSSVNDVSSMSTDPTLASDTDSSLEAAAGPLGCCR
Sequence of Furin (P09958 whole entry): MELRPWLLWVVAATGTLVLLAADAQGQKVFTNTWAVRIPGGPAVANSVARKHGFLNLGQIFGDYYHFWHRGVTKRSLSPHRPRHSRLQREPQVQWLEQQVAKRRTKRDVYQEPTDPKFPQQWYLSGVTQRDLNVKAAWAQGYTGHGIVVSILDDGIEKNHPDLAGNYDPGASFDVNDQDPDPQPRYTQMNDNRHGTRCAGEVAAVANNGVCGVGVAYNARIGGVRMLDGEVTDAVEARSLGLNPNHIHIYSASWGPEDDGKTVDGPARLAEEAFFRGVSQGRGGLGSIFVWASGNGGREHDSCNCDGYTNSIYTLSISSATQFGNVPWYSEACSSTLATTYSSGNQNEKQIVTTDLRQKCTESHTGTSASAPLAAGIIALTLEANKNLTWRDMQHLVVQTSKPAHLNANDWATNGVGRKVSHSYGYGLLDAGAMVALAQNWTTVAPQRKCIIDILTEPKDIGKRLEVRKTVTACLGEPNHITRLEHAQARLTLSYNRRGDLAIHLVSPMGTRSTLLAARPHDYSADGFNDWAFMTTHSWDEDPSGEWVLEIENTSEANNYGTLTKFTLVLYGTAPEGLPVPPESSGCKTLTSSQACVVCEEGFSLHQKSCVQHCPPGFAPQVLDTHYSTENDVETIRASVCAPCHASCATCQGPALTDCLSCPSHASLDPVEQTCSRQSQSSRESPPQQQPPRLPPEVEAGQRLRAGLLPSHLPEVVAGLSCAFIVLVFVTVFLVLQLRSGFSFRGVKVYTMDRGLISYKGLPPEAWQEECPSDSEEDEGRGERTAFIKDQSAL
Sequence of Mitogen-activated protein kinase 9 (Homo sapiens, UniProt P45984, C163S) (P45984 whole entry C163S): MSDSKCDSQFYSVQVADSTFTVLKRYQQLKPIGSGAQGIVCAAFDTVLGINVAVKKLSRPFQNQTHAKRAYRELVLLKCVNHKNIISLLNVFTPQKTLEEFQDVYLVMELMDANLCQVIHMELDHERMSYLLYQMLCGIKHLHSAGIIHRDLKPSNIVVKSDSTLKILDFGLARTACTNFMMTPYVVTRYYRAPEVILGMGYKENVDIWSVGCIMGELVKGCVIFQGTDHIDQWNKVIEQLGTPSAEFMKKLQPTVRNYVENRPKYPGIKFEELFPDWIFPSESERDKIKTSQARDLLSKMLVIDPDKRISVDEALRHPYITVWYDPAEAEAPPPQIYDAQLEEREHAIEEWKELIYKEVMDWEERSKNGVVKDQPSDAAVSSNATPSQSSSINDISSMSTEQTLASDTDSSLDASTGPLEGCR

A word on the IC50: it is the point on the concentration scale where inhibition reaches its midpoint. By Kd is commonly meant the equilibrium constant for the complex coming apart. Higher therefore signals a looser complex. In [1], `O=[N+]([O-])c1cnc(Sc2nnc(O)n2-c2ccc3c(c2)OCCO3)s1` registered an IC50 of 0.5 µM. In addition, in data set [2], the remaining at 1 h is 0%. In [3], the permeability is listed as 5.5%. Also, the Kd is 51.1 µM in data set [4] and 8.1 µM in [5].

The term inhibition denotes the percentage by which the read-out fell short of the control. For `CCCCNc1nnc(Sc2ncc([N+](=O)[O-])s2)s1`, the inhibition entry in [6] was “inactive”. Further, in data set [7], the inhibition was found to be 20%.

For the compound `CCCNc1nnc(Sc2ncc([N+](=O)[O-])s2)s1`, the IC50 in data set [8] is 6.7 µM; in data set [1], 0.29 µM; in data set [9], over 100 µM; in data set [10] it was over 100 µM; in data set [11], over 50 µM; in [12], over 100 µM. Further, the remaining at 1 h in data set [2] was 42%. Moreover, in [3], the permeability stood at 30%. For the same compound, the remaining at 0.5 h in data set [13] was found to be 48.1%. Further, the Kd in data set [4] is 7.2 µM; in data set [5] it was 9.4 µM.

Turning to `CC(C)(C)Nc1nnc(Sc2ncc([N+](=O)[O-])s2)s1`, the inhibition result in data set [6] was “inactive”. Besides, in [7], the inhibition came out at 20%.

As for `CCNc1nnc(Sc2ncc([N+](=O)[O-])s2)s1`, the IC50 turned out to be 100 µM in data set [8] and 10 µM in [1].

Take `COc1ccc(CNc2nnc(Sc3ncc([N+](=O)[O-])s3)s2)cc1`: the IC50 turned out to be 9.1 µM in data set [8], 0.1 µM in data set [1] and 21 µM in [14].

Consider `CCC(C)Nc1nnc(Sc2ncc([N+](=O)[O-])s2)s1` (stereo not given), for which the half-inhibitory concentration (IC50) in [8] is 3 µM; in [1], 0.14 µM; in data set [9], over 100 µM; in [10], over 100 µM; in [11], over 50 µM; in data set [12], over 100 µM. Further, the half-maximal inhibitory concentration (IC50) in [14] turned out to be 20 µM. The permeability in data set [3] is listed as 7.9%. Further, the remaining at 0.5 h in data set [13] came to 90%.

Take `COc1ccc(CCNc2nnc(Sc3ncc([N+](=O)[O-])s3)s2)cc1OC`: the IC50 in data set [8] was 5.7 µM; in data set [1], 0.1 µM; in data set [9], over 100 µM; in data set [10] it was over 100 µM; in data set [11], over 50 µM; in data set [12] it was over 100 µM. Besides, in data set [2], the remaining at 1 h came out at 68%. In addition, the permeability in data set [3] was determined as 76.3%. For the same compound, the remaining at 0.5 h in data set [13] is 6.05%. The affinity in data set [4], expressed as Kd, was 1.9 µM.

Regarding `O=[N+]([O-])c1cnc(Sc2nnc(NCc3ccccc3)s2)s1`, the inhibition entry in data set [6] is “inactive”. Moreover, the inhibition in [7] was found to be 20%.

As to `O=[N+]([O-])c1cnc(Sc2nnc(NCC3CCCO3)s2)s1` (stereo not given), the results for the IC50 in data set [8] and in data set [1] were 10 µM and 0.47 µM, respectively.

Take `COCCNc1nnc(Sc2ncc([N+](=O)[O-])s2)s1`: the IC50 was 4.8 µM in data set [8]; 0.16 µM in data set [1]; over 100 µM in data set [9]; over 100 µM in data set [10]; over 50 µM in [11]; over 100 µM in [12]. Besides, in data set [14], half-maximal inhibition (IC50) required 8 µM. Also, the remaining at 1 h in data set [2] was 35%. In addition, in data set [3], the permeability is on record as 49.8%. Further, the remaining at 0.5 h in data set [13] came to 79.7%. Also, the Kd in data set [4] stood at 4.2 µM; in data set [5], 2.8 µM.
